Experimental data: ChEMBL document CHEMBL1177716, “Kinesin spindle protein (KSP) inhibitors with 2,3-fused indole scaffolds” (J Med Chem, 2010)
Activity calls are given as the source filed them. The calls are words filed in the database; no cut-off is given here.

What was measured:
HeLa = experiment: Cytotoxicity against human HeLa cells after 48 hrs […]; assay type: functional, cell-based; conditions: Homo sapiens, HeLa, 48 h
Sus scrofa [1] = species: Sus scrofa; experiment: Inhibition of pig brain topoisomerase 2-mediated supercoiled DNA relaxation after 20 mins by agarose gel electrophoresis analysis
Method in brief: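 Supercoiled DNA was incubated with topo II, with or without test compound. Gel lanes included supercoiled DNA alone, DNA plus enzyme without compound, and DNA plus enzyme with AMSA as the reference inhibitor.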

[2] = biological target: T1, Kinesin-like protein KIF22 (Homo sapiens) (UniProt Q14807); experiment: Inhibition of Kid ATPase activity at 20 uM
T1 sequence (whole entry): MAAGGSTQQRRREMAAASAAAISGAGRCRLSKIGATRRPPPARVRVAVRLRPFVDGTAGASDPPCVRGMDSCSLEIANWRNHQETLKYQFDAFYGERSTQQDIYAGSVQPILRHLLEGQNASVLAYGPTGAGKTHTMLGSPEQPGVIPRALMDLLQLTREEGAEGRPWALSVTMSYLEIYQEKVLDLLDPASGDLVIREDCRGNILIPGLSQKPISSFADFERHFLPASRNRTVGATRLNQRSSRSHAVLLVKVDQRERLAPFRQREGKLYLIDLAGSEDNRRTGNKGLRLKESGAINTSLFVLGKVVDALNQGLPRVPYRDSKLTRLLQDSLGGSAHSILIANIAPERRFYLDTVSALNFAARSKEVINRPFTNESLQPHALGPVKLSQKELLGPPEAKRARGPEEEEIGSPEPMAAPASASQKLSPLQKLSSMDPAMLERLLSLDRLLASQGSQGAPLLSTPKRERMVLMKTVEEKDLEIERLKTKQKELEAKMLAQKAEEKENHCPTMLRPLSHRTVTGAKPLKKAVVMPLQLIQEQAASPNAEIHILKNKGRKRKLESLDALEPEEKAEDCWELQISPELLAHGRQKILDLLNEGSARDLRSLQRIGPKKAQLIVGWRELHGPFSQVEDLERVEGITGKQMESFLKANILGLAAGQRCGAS

Sus scrofa [3] = species: Sus scrofa; experiment: Inhibition of pig brain topoisomerase 1-mediated supercoiled DNA relaxation after 20 mins by agarose gel electrophoresis analysis
Method in brief: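 Supercoiled DNA was incubated with topo I, with or without test compound. Gel lanes included supercoiled DNA alone, DNA plus enzyme without compound, and DNA plus enzyme with camptothecin as the reference inhibitor.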

Nucleic Acid = experiment: Induction of supercoiled DNA relaxation after 20 mins by agarose gel electrophoresis analysis; assay type: nucleic-acid assay
[4] = biological target: Centromere-associated protein E (Homo sapiens) (UniProt Q02224); experiment: Inhibition of CENP-E ATPase activity at 20 uM
Centromere-associated protein E (Homo sapiens), sequence (Q02224 whole entry, the tested form may be a part): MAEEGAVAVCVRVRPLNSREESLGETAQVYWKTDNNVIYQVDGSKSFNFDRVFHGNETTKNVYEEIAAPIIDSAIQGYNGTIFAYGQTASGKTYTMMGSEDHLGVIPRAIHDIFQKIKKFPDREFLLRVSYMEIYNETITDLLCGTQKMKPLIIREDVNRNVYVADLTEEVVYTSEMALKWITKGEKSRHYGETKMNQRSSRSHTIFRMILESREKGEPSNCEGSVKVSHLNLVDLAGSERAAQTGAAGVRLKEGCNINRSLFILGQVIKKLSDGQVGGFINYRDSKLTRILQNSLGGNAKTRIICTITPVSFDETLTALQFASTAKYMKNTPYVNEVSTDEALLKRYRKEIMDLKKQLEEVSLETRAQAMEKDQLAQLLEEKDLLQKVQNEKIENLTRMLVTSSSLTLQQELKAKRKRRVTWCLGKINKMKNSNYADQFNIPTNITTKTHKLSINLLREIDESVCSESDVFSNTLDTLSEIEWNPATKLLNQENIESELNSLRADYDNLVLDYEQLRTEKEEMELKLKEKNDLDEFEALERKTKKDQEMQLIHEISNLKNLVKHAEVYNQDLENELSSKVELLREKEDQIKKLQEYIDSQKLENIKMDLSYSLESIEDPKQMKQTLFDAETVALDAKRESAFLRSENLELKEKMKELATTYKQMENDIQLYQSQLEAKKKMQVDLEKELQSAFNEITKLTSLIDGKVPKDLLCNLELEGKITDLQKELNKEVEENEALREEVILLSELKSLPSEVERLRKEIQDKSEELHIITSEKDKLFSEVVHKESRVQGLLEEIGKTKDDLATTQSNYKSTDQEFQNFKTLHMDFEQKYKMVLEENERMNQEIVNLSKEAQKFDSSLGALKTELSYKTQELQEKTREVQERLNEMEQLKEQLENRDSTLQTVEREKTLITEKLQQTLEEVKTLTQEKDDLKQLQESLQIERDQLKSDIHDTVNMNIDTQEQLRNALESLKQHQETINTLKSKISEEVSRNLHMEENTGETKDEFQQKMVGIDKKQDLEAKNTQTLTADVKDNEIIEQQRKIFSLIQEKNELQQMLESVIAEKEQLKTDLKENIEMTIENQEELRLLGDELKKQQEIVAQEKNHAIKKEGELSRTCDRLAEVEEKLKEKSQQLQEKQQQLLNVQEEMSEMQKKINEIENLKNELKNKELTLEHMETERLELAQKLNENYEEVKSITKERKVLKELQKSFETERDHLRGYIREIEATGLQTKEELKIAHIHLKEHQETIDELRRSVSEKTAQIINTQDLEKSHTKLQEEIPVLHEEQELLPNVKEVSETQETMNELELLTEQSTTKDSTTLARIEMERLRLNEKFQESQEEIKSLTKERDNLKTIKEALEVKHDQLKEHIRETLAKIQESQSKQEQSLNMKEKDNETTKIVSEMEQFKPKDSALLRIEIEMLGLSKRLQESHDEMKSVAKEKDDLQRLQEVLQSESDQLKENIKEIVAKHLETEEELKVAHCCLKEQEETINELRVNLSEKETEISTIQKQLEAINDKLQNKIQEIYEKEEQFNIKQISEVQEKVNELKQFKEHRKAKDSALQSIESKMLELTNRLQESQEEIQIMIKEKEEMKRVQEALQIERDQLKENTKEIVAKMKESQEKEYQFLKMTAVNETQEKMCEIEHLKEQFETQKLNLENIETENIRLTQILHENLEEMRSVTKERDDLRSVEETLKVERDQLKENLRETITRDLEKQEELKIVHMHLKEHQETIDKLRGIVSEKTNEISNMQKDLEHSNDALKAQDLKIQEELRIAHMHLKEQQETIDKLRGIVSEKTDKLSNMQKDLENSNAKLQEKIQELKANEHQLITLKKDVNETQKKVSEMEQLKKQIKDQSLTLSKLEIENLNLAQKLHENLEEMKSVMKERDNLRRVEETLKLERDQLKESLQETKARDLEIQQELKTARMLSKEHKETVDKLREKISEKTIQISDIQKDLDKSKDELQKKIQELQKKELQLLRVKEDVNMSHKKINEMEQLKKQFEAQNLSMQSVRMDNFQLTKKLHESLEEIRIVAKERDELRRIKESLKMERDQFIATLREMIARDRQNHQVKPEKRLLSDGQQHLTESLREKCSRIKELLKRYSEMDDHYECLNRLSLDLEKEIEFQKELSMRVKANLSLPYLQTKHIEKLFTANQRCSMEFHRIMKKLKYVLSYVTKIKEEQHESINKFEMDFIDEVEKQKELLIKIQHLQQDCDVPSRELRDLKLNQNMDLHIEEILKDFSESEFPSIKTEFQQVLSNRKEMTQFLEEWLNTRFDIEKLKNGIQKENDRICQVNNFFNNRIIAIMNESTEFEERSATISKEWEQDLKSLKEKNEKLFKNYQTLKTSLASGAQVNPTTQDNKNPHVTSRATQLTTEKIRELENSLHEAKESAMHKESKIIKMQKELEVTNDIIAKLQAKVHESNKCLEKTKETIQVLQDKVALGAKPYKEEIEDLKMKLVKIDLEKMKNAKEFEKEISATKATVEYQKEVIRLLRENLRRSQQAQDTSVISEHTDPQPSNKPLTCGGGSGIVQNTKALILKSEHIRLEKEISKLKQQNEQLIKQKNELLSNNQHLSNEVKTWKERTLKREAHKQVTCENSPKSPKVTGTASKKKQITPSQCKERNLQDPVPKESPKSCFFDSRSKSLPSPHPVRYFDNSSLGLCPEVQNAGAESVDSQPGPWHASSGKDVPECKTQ

[5] = biological target: T2, Kinesin-like protein KIF11 (Homo sapiens, UniProt P52732); experiment: Inhibition of human C-terminally His6-tagged microtubule-activated KSP motor domain ATPase activity after 30 mins by luciferase-derived luminescence assay
T2 sequence (P52732 whole entry): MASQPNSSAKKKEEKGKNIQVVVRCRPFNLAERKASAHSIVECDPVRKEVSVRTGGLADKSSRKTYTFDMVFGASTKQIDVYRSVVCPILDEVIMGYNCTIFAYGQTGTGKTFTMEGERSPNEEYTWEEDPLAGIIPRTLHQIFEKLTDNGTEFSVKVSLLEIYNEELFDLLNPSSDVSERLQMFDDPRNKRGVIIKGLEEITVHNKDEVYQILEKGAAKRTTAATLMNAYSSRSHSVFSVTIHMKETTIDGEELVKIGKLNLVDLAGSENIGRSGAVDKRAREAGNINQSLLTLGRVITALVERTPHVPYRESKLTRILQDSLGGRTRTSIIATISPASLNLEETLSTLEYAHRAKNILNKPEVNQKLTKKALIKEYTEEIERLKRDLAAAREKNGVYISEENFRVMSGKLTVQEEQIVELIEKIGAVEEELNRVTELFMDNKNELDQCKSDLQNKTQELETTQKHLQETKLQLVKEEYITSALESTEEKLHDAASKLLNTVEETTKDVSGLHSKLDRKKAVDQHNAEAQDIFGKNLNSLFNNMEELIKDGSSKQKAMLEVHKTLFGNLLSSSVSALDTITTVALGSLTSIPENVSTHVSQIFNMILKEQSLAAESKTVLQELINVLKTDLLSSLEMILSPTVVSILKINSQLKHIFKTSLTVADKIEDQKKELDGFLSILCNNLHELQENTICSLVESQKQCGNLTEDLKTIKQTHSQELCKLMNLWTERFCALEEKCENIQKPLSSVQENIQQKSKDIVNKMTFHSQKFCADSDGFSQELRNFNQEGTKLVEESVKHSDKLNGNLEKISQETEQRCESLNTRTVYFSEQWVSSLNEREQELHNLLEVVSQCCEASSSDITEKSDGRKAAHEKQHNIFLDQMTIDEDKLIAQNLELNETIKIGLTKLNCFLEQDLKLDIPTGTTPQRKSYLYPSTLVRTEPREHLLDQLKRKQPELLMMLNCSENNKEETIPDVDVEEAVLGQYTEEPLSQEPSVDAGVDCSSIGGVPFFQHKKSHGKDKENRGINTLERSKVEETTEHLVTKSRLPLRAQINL

Structure (SMILES) | IC50 (HeLa) [µM] | inhibition (Sus scrofa [1]) | inhibition [2] | inhibition (Sus scrofa [3]) | Activity (Nucleic Acid) | inhibition [4] | IC50 [5] [µM]
FC(F)(F)c1ccc2[nH]c3ccccc3c2c1 | 14 | inactive | inactive | inactive | inactive | inactive | 0.95
FC(F)(F)c1ccc2c(c1)[nH]c1ccccc12 | 11 | inactive | inactive | inactive | inactive | inactive | 0.26
CC(C)(C)c1ccc2c(c1)[nH]c1ccccc12 | 40 | inactive | inactive | inactive | inactive | inactive | 0.3
